# Experimental data from different studies.
# Each line is one published result; the experiments were not run side by side.
# Target: Adenosine receptor A2a (ADORA2A, Homo sapiens, UniProt P29274)
Structure (SMILES),test,setting,inhibition [%]
O=C1N=C(N2CCCCN2)S/C1=C\c1ccc(F)cc1O,"ligand displacement, radioligand",10 µM,10
C#CCNc1nc(Cl)nc2c1ncn2[C@H]1[C@H](O)[C@H](O)[C@]2(C(=O)NC)C[C@H]12,"ligand displacement, radioligand","10 µM, cell membranes",23
O=C(Nc1ccc(S(=O)(=O)N2CCC(Cl)CC2)cc1)c1ccc([N+](=O)[O-])o1,"ligand displacement, radioligand",10 µM,8
O=C(c1ccc(F)cc1)N(Cc1ccccc1)C1CCCCC1,cell-free assay,10 µM,5
c1ccc(N2CCN(CCc3ccc4oc(-c5ccco5)nc4c3)CC2)cc1,"ligand displacement, radioligand","10 µM, cell membranes",3
COc1cc(NC(C)=O)c(Cl)cc1C(=O)Nc1nccs1,cell-free assay,10 µM,39.7
Ic1cccc2cnccc12,"ligand displacement, radioligand",10 µM,8
CCN(Cc1ccccc1C(F)(F)F)C(=O)C1CCN(S(=O)(=O)c2ccc3[nH]ncc3c2)CC1,"ligand displacement, radioligand",10 µM,3
c1coc(-c2nc3ccc(CN4CCCCC4)cc3o2)c1,"ligand displacement, radioligand","10 µM, cell membranes",5
Nc1nc[nH]c(=O)c1Cl,"ligand displacement, radioligand","30 µM, cell membranes",23
CC(C)(C)OC(=O)N1CCN(CC(=O)Nc2ccc3oc(-c4ccco4)nc3c2)CC1,"ligand displacement, radioligand","10 µM, cell membranes",25
C=CN1CCCn2c1nc1c2c(=O)n(C)c(=O)n1C,"ligand displacement, radioligand","10 µM, cell membranes",29
